Results published in PMC6005736 (Leukemia & lymphoma, 2017).
Entries after “also recorded” stand apart in the source; their conditions may differ.

What was measured:
Cerulean-Runt domain = experiment: Saturation transfer difference; type: binding; conditions: STD NMR
[1] = system: hematopoietic stem and progenitor cell (HSPC) formation in zebrafish embryos; experiment: HSPC formation in zebrafish embryos; type: in vivo
Kasumi-1 cells [2] = experiment: MTT cell viability assay, Kasumi-1; type: cell-based, human; conditions: 48 hours in culture
Method in brief: (§1)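 Leukemia cell lines were treated with test compound, with DMSO vehicle and staurosporine positive-control arms, and viability was read by MTT. Mean of triplicates ± SD, two independent experiments. One-way ANOVA excluding staurosporine, then Dunnett's test against DMSO-treated cells (P ≤ 0.05).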

720 T-ALL cell line = experiment: MTT cell viability assay, 720 T-ALL; type: cell-based, mouse; conditions: 48 hours
Method in brief: as §1

Jurkat = experiment: MTT cell viability assay, Jurkat; type: cell-based, human; conditions: 48 hours
Method in brief: as §1

8946 T-ALL cell line = experiment: MTT cell viability assay, 8946; type: cell-based, murine; conditions: 48 hours
Method in brief: as §1

Kasumi-1 cells [3] = experiment: DAPI flow cytometry of dead/live Kasumi-1 cells; type: cell-based, human; conditions: 48 hours in culture
[4] = system: AML1-ETO9a + NRas^G12D AML cells; experiment: CFU-C assay, murine AML1-ETO9a + NRasG12D AML cells; type: cell-based, mouse; conditions: methylcellulose, colonies counted 7 days after plating
Method in brief: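 Leukemic cells came from a secondary recipient of spleen cells. The primary recipient had received fetal liver cells transduced with AML1-ETO9a and NRasG12D retroviruses. 20,000 cells were plated in methylcellulose with various test compound concentrations (DMSO final 0.2%). Colonies were counted at day 7. Triplicates per concentration, two experiments, SD. One-way ANOVA with Dunnett's test versus DMSO.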

[5] = system: normal mouse bone marrow cells; experiment: CFU-C assay, normal mouse bone marrow cells; type: cell-based; conditions: methylcellulose, colonies counted 7 days after plating
[6] = system: t(8;21) positive human AML samples; experiment: CFU-C assay, primary human t; type: cell-based; conditions: five samples, methylcellulose, colonies counted 14 days after plating
Method in brief: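 Primary AML specimens (pheresis or bone marrow mononuclear cells) were plated in methylcellulose with various test compound concentrations. Colonies were scored 14 days after plating. Triplicate cultures per concentration, two experiments. Significance versus DMSO by one-way ANOVA with Dunnett's multiple-comparison test.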

[7] = system: normal bone marrow mononuclear cells (BM-MNCs); experiment: CFU-C assay, normal human bone marrow mononuclear cells; type: cell-based; conditions: methylcellulose, colonies counted 14 days after plating
720 T-ALL cells = experiment: qPCR gene expression in 720 T-ALL cells; type: cell-based, mouse; conditions: 720 T-ALL cells treated for 16 hours
Method in brief: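 720 T-ALL cells were exposed to test compound for 16 h and transcript levels quantified by qPCR relative to DMSO-treated cells. Triplicate means ± SD, two experiments. One-way ANOVA with Dunnett's comparison against DMSO.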

[8] = molecular target: Runt domain - CBFβ interaction (Homo sapiens, UniProt Q01196); experiment: FRET assay of Cerulean-Runt domain and Venus-CBFβ binding
Sequence of Runt domain - CBFβ interaction (Q01196 50-178 limits assumed): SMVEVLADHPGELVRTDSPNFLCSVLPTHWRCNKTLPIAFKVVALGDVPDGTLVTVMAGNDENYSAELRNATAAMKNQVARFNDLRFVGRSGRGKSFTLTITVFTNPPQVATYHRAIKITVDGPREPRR
Method in brief: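 Purified Cerulean-Runt domain and Venus-CBFβ fusion proteins were used in a competition FRET format. Test compounds displace CBFβ binding to the Runt domain. Initial screening of compounds was at 200 µM.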

CBFβ-Runx = conditions: ref [44]; cited from earlier work

S=c1[nH]nc(-c2ccc(-c3cccc(Cl)c3)o2)s1 [AI-8–45]
saturation transfer effect / binding to Runt domain (Cerulean-Runt domain): in close contact with the protein | Flk1:dsRed+Myb:Gfp+ HSPCs in the VDA at 36 hpf ([1]; Tg(kdrl:dsred;cmyb:egfp) embryos, 2.5 µM, 12 to 36 hpf, flow cytometry): decreased | number of CD41:Gfp+ HSPCs in the CHT at 48 hpf ([1]; Tg(−6.0itga2b:egfp) embryos, treated 18 to 48 hpf, compared to AI-7–54 treated controls): decreased | growth of Kasumi-1 cells (MTT) (Kasumi-1 cells [2]): significantly reduced the growth; also recorded: inhibit proliferation | growth of 720 T-ALL cells (MTT) (720 T-ALL cell line): significantly reduced the growth; also recorded: inhibit proliferation | growth of Jurkat cells (MTT) (Jurkat): significantly reduced the growth; also recorded: inhibit proliferation | growth of 8946 T-ALL cells (MTT) (8946 T-ALL cell line): significantly reduced the growth; also recorded: inhibit proliferation | percentage of DAPI-positive dead cells (Kasumi-1 cells [3]): statistically significant and dose-dependent increase | colony formation of AML1-ETO9a + NRasG12D AML cells [4]: significantly reduced colony formation | colony formation by normal mouse bone marrow cells [5]: Neither AI-8–45 nor AI-9–54 had any effect | colony numbers of t(8;21) positive human AML samples [6]: significantly reduced the colony numbers | colony numbers of normal bone marrow mononuclear cells [7]: but not that of normal bone marrow mononuclear cells | expression of Deptor, Cdkn1a, Dhcr24, Cebpa, Csf1r (qPCR) (720 T-ALL cells): affected

Sc1nnc(-c2ccccc2)s1 [4b, 5-phenyl-1,3,4-thiadiazole-2(3H)-thione]
IC50 [8]: 11 ± 1.3 µM

O=C1CN=C(c2ccc[nH]2)c2cc(Cl)ccc2N1 [Ro5-3335]
inhibitor of CBFβ-Runx (CBFβ-Runx): inhibitor of CBFβ-Runx

CSc1nnc(-c2ccccc2F)s1 [6a, 2-(2-fluorophenyl)-5-(methylthio)-1,3,4-thiadiazole]
activity in the FRET assay ([8]; Cerulean-Runt domain and Venus-CBFβ at 100 nM): complete loss of activity
